Laboratory results taken from ChEMBL document CHEMBL1671686, “Carbapenem-resistant KPC-2-producing Escherichia coli in a Tel Aviv Medical Center, 2005 to 2008” (2010).
≈ marks a conversion by molar mass, not a printed value.

What was measured:
Type in all cases: functional
Escherichia coli [1] = assay: Antimicrobial activity against Escherichia coli isolate 157 expressing beta-lactamase KPC2, CTX-M-15, TEM and PFGE cluster 3 isolated from urine of patient by agar dilution method; settings: isolate 157, Urine
Summary of the method: (§1)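 Clinical carbapenem-resistant E. coli isolates collected Feb 2005–Oct 2008. Carbapenem MICs determined by agar dilution following CLSI protocols.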

Escherichia coli [2] = assay: Antimicrobial activity against Escherichia coli isolate 157T expressing beta-lactamase KPC2 and PFGE cluster 3 isolated from urine of patient by agar dilution method
Summary of the method: (§2)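 Transformant strains. Plasmids purified from the clinical isolates were electroporated into E. coli DH10B. Transformants were selected on LB agar with 100 μg/ml ampicillin, and colonies were PCR-screened for blaKPC before susceptibility testing.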

Escherichia coli [3] = assay: Antimicrobial activity against Escherichia coli isolate 329 expressing beta-lactamase KPC2, CTX-M-2, TEM and PFGE cluster 2 isolated from blood of patient by agar dilution method
Summary of the method: (§3)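 Clinical carbapenem-resistant E. coli isolates from the hospital, February 2005 to October 2008. Carbapenem MICs were determined by agar dilution following CLSI protocols.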

Escherichia coli [4] = assay: Antimicrobial activity against Escherichia coli isolate 329T expressing beta-lactamase KPC2 and PFGE cluster 2 isolated from blood of patient by agar dilution method; summary of the method: as §2
Escherichia coli [5] = assay: Antimicrobial activity against Escherichia coli isolate 339 expressing beta-lactamase KPC2, TEM and PFGE cluster 5 isolated from peritoneal fluid of patient by agar dilution method; summary of the method: as §3
Escherichia coli [6] = assay: Antimicrobial activity against Escherichia coli isolate 339T expressing beta-lactamase KPC2 and PFGE cluster 5 isolated from peritoneal fluid of patient by agar dilution method; summary of the method: as §2
Escherichia coli [7] = assay: Antimicrobial activity against Escherichia coli isolate 360 expressing beta-lactamase KPC2, CTX-M-15, OXA-9, TEM and PFGE cluster 1 isolated from urine of patient by agar dilution method; settings: isolate 360, Urine; summary of the method: as §1
Escherichia coli [8] = assay: Antimicrobial activity against Escherichia coli isolate 360T expressing beta-lactamase KPC2, OXA-9 and PFGE cluster 1 isolated from urine of patient by agar dilution method; summary of the method: as §2
Escherichia coli [9] = assay: Antimicrobial activity against Escherichia coli isolate 386 expressing beta-lactamase KPC2, CTX-M-15, OXA-9, TEM and PFGE cluster 1 isolated from wound of patient by agar dilution method; summary of the method: as §1
Escherichia coli [10] = assay: Antimicrobial activity against Escherichia coli isolate 386T expressing beta-lactamase KPC2, OXA-9 and PFGE cluster 1 isolated from wound of patient by agar dilution method; summary of the method: as §2
Escherichia coli [11] = assay: Antimicrobial activity against Escherichia coli isolate 540 expressing beta-lactamase KPC2, TEM and PFGE cluster 4 isolated from synovial fluid of patient by agar dilution method; summary of the method: as §3
Escherichia coli [12] = assay: Antimicrobial activity against Escherichia coli isolate 543 expressing beta-lactamase KPC2, CTX-M-15, TEM and PFGE cluster 4 isolated from synovial fluid of patient by agar dilution method; summary of the method: as §3
Escherichia coli [13] = assay: Antimicrobial activity against Escherichia coli isolate 543T expressing beta-lactamase KPC2 and PFGE cluster 4 isolated from synovial fluid of patient by agar dilution method; summary of the method: as §2
Escherichia coli [14] = assay: Antimicrobial activity against Escherichia coli isolate 544 expressing beta-lactamase KPC2, TEM and PFGE cluster 4 isolated from abscess of patient by agar dilution method; summary of the method: as §3
Escherichia coli [15] = assay: Antimicrobial activity against Escherichia coli isolate 547 expressing beta-lactamase KPC2, TEM and PFGE cluster 4 isolated from blood of patient by agar dilution method; summary of the method: as §1
Escherichia coli [16] = assay: Antimicrobial activity against Escherichia coli isolate 547T expressing beta-lactamase KPC2 and PFGE cluster 4 isolated from blood of patient by agar dilution method; summary of the method: as §2
Escherichia coli [17] = assay: Antimicrobial activity against Escherichia coli isolate 1679 expressing beta-lactamase KPC2, SHV-12, TEM and PFGE cluster 6 isolated from peritoneal fluid of patient by agar dilution method; summary of the method: as §3
Escherichia coli [18] = assay: Antimicrobial activity against Escherichia coli isolate 1679T expressing beta-lactamase KPC2, TEM and PFGE cluster 6 isolated from peritoneal fluid of patient by agar dilution method; summary of the method: as §2
Escherichia coli [19] = assay: Antimicrobial activity against Escherichia coli DH10B by Etest; settings: K-12 DH10B
Escherichia coli [20] = assay: Antimicrobial activity against Escherichia coli isolate 157 expressing beta-lactamase KPC2, CTX-M-15, TEM and PFGE cluster 3 isolated from urine of patient by Etest
Escherichia coli [21] = assay: Antimicrobial activity against Escherichia coli isolate 157T expressing beta-lactamase KPC2 and PFGE cluster 3 isolated from urine of patient by Etest; summary of the method: as §2
Escherichia coli [22] = assay: Antimicrobial activity against Escherichia coli isolate 329 expressing beta-lactamase KPC2, CTX-M-2, TEM and PFGE cluster 2 isolated from blood of patient by Etest
Escherichia coli [23] = assay: Antimicrobial activity against Escherichia coli isolate 329T expressing beta-lactamase KPC2 and PFGE cluster 2 isolated from blood of patient by Etest; summary of the method: as §2
Escherichia coli [24] = assay: Antimicrobial activity against Escherichia coli isolate 339 expressing beta-lactamase KPC2, TEM and PFGE cluster 5 isolated from peritoneal fluid of patient by Etest
Escherichia coli [25] = assay: Antimicrobial activity against Escherichia coli isolate 339T expressing beta-lactamase KPC2 and PFGE cluster 5 isolated from peritoneal fluid of patient by Etest; summary of the method: as §2
Escherichia coli [26] = assay: Antimicrobial activity against Escherichia coli isolate 360 expressing beta-lactamase KPC2, CTX-M-15, OXA-9, TEM and PFGE cluster 1 isolated from urine of patient by Etest
Escherichia coli [27] = assay: Antimicrobial activity against Escherichia coli isolate 360T expressing beta-lactamase KPC2, OXA-9 and PFGE cluster 1 isolated from urine of patient by Etest; summary of the method: as §2
Escherichia coli [28] = assay: Antimicrobial activity against Escherichia coli isolate 386 expressing beta-lactamase KPC2, CTX-M-15, OXA-9, TEM and PFGE cluster 1 isolated from wound of patient by Etest
Escherichia coli [29] = assay: Antimicrobial activity against Escherichia coli isolate 386T expressing beta-lactamase KPC2, OXA-9 and PFGE cluster 1 isolated from wound of patient by Etest; summary of the method: as §2
Escherichia coli [30] = assay: Antimicrobial activity against Escherichia coli isolate 540 expressing beta-lactamase KPC2, TEM and PFGE cluster 4 isolated from synovial fluid of patient by Etest
Escherichia coli [31] = assay: Antimicrobial activity against Escherichia coli isolate 543 expressing beta-lactamase KPC2, CTX-M-15, TEM and PFGE cluster 4 isolated from synovial fluid of patient by Etest
Escherichia coli [32] = assay: Antimicrobial activity against Escherichia coli isolate 543T expressing beta-lactamase KPC2 and PFGE cluster 4 isolated from synovial fluid of patient by Etest; summary of the method: as §2
Escherichia coli [33] = assay: Antimicrobial activity against Escherichia coli isolate 544 expressing beta-lactamase KPC2, TEM and PFGE cluster 4 isolated from abscess of patient by Etest
Escherichia coli [34] = assay: Antimicrobial activity against Escherichia coli isolate 547 expressing beta-lactamase KPC2, TEM and PFGE cluster 4 isolated from blood of patient by Etest
Escherichia coli [35] = assay: Antimicrobial activity against Escherichia coli isolate 547T expressing beta-lactamase KPC2 and PFGE cluster 4 isolated from blood of patient by Etest; summary of the method: as §2
Escherichia coli [36] = assay: Antimicrobial activity against Escherichia coli isolate 1679 expressing beta-lactamase KPC2, SHV-12, TEM and PFGE cluster 6 isolated from peritoneal fluid of patient by Etest
Escherichia coli [37] = assay: Antimicrobial activity against Escherichia coli isolate 1679T expressing beta-lactamase KPC2, TEM and PFGE cluster 6 isolated from peritoneal fluid of patient by Etest; summary of the method: as §2

Molecule	MIC (Escherichia coli [1])	MIC (Escherichia coli [2])	MIC (Escherichia coli [3])	MIC (Escherichia coli [4])	MIC (Escherichia coli [5])	MIC (Escherichia coli [6])	MIC (Escherichia coli [7])	MIC (Escherichia coli [8])	MIC (Escherichia coli [9])	MIC (Escherichia coli [10])	MIC (Escherichia coli [11])	MIC (Escherichia coli [12])	MIC (Escherichia coli [13])	MIC (Escherichia coli [14])	MIC (Escherichia coli [15])	MIC (Escherichia coli [16])	MIC (Escherichia coli [17])	MIC (Escherichia coli [18])	MIC (Escherichia coli [19])	MIC (Escherichia coli [21])	further results
C[C@@H](O)[C@H]1C(=O)N2C(C(=O)O)=C(S[C@@H]3CN[C@H](C(=O)Nc4cccc(C(=O)O)c4)C3)[C@H](C)[C@H]12	8 µg/mL (≈ 16.8 µM)	4 µg/mL (≈ 8.41 µM)	32 µg/mL (≈ 67.3 µM)	4 µg/mL (≈ 8.41 µM)	16 µg/mL (≈ 33.6 µM)	4 µg/mL (≈ 8.41 µM)	8 µg/mL (≈ 16.8 µM)	1 µg/mL (≈ 2.1 µM)	8 µg/mL (≈ 16.8 µM)	1 µg/mL (≈ 2.1 µM)	16 µg/mL (≈ 33.6 µM)	16 µg/mL (≈ 33.6 µM)	2 µg/mL (≈ 4.21 µM)	16 µg/mL (≈ 33.6 µM)	8 µg/mL (≈ 16.8 µM)	0.25 µg/mL (≈ 0.526 µM)	32 µg/mL (≈ 67.3 µM)	1 µg/mL (≈ 2.1 µM)	0.023 µg/mL (≈ 0.0484 µM)	–	–
C[C@@H](O)[C@H]1C(=O)N2C(C(=O)O)=C(S[C@@H]3CN[C@H](CNS(N)(=O)=O)C3)[C@H](C)[C@H]12 [DORIPENEM]	2 µg/mL (≈ 4.76 µM)	1 µg/mL (≈ 2.38 µM)	4 µg/mL (≈ 9.51 µM)	1 µg/mL (≈ 2.38 µM)	1 µg/mL (≈ 2.38 µM)	0.5 µg/mL (≈ 1.19 µM)	1 µg/mL (≈ 2.38 µM)	< 0.5 µg/mL	1 µg/mL (≈ 2.38 µM)	< 0.5 µg/mL	1 µg/mL (≈ 2.38 µM)	2 µg/mL (≈ 4.76 µM)	< 0.5 µg/mL	1 µg/mL (≈ 2.38 µM)	< 0.5 µg/mL	< 0.5 µg/mL	8 µg/mL (≈ 19 µM)	0.5 µg/mL (≈ 1.19 µM)	< 0.5 µg/mL	–	–
C[C@@H](O)[C@H]1C(=O)N2C(C(=O)O)=C(S[C@@H]3CN[C@H](C(=O)N(C)C)C3)[C@H](C)[C@H]12 [MEROPENEM]	4 µg/mL (≈ 10.4 µM)	1 µg/mL (≈ 2.61 µM)	8 µg/mL (≈ 20.9 µM)	1 µg/mL (≈ 2.61 µM)	2 µg/mL (≈ 5.22 µM)	1 µg/mL (≈ 2.61 µM)	4 µg/mL (≈ 10.4 µM)	1 µg/mL (≈ 2.61 µM)	1 µg/mL (≈ 2.61 µM)	0.25 µg/mL (≈ 0.652 µM)	4 µg/mL (≈ 10.4 µM)	–	0.5 µg/mL (≈ 1.3 µM)	4 µg/mL (≈ 10.4 µM)	4 µg/mL (≈ 10.4 µM)	0.5 µg/mL (≈ 1.3 µM)	16 µg/mL (≈ 41.7 µM)	0.5 µg/mL (≈ 1.3 µM)	0.25 µg/mL (≈ 0.652 µM)	–	–
CN(C)c1cc(NC(=O)CNC(C)(C)C)c(O)c2c1C[C@H]1C[C@H]3[C@H](N(C)C)C(O)=C(C(N)=O)C(=O)[C@@]3(O)C(O)=C1C2=O [TIGECYCLINE]	–	–	–	–	–	–	–	–	–	–	–	–	–	–	–	–	–	–	0.125 µg/mL (≈ 0.213 µM)	0.19 µg/mL (≈ 0.324 µM)	MIC (Escherichia coli [20]; isolate 157, Urine): 0.38 µg/mL (≈ 0.649 µM); MIC (Escherichia coli [22]): 0.19 µg/mL (≈ 0.324 µM); MIC (Escherichia coli [23]): 0.125 µg/mL (≈ 0.213 µM); MIC (Escherichia coli [24]): 0.19 µg/mL (≈ 0.324 µM); MIC (Escherichia coli [25]): 0.19 µg/mL (≈ 0.324 µM); MIC (Escherichia coli [26]; isolate 360, Urine): 0.75 µg/mL (≈ 1.28 µM); MIC (Escherichia coli [27]): 0.125 µg/mL (≈ 0.213 µM); MIC (Escherichia coli [28]): 0.75 µg/mL (≈ 1.28 µM); MIC (Escherichia coli [29]): 0.19 µg/mL (≈ 0.324 µM); MIC (Escherichia coli [30]): 0.19 µg/mL (≈ 0.324 µM); MIC (Escherichia coli [31]): 0.19 µg/mL (≈ 0.324 µM); MIC (Escherichia coli [32]): 0.125 µg/mL (≈ 0.213 µM); MIC (Escherichia coli [33]): 0.38 µg/mL (≈ 0.649 µM); MIC (Escherichia coli [34]): 0.125 µg/mL (≈ 0.213 µM); MIC (Escherichia coli [35]): 0.125 µg/mL (≈ 0.213 µM); MIC (Escherichia coli [36]): 0.125 µg/mL (≈ 0.213 µM); MIC (Escherichia coli [37]): 0.38 µg/mL (≈ 0.649 µM)
COLISTIN	–	–	–	–	–	–	–	–	–	–	–	–	–	–	–	–	–	–	0.047 µg/mL	0.047 µg/mL	MIC (Escherichia coli [20]): 0.125 µg/mL; MIC (Escherichia coli [22]): 0.19 µg/mL; MIC (Escherichia coli [23]): 0.047 µg/mL; MIC (Escherichia coli [24]): 0.125 µg/mL; MIC (Escherichia coli [25]): 0.047 µg/mL; MIC (Escherichia coli [26]): 0.19 µg/mL; MIC (Escherichia coli [27]): 0.094 µg/mL; MIC (Escherichia coli [28]): 0.125 µg/mL; MIC (Escherichia coli [29]): 0.047 µg/mL; MIC (Escherichia coli [30]): 0.125 µg/mL; MIC (Escherichia coli [31]): 0.125 µg/mL; MIC (Escherichia coli [32]): 0.047 µg/mL; MIC (Escherichia coli [33]): 0.19 µg/mL; MIC (Escherichia coli [34]): 0.19 µg/mL; MIC (Escherichia coli [35]): 0.047 µg/mL; MIC (Escherichia coli [36]): 0.38 µg/mL; MIC (Escherichia coli [37]): 0.047 µg/mL
